Test results as given in ChEMBL document CHEMBL3865847, “The synthesis and biological evaluation of alkyl and benzyl naphthyridinium analogs of eupolauridine as potential antimicrobial and cytotoxic agents” (Bioorg Med Chem, 2016).
Where “and” joins values, the source holds several entries; their conditions need not be identical. Equal values may be shown once.

Legend:
Candida albicans = experiment: Antimicrobial activity against Candida albicans B311; type: functional
Procedure, shortened: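 Cultured in Sabouraud dextrose broth 24 h, counted by hemocytometer, diluted to 10,000 CFU/mL. Added to serially diluted samples in 96-well plates, top final concentration 50 µg/mL (≤2.5% DMSO), incubated 37 °C. Growth by A630. MIC is the lowest concentration giving 80% inhibition against controls; IC50 from concentration versus % growth plots.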

Cryptococcus neoformans = experiment: Antimicrobial activity against Cryptococcus neoformans ATCC 52657; type: functional
Procedure, shortened: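 Grown in mycophil broth 72 h, hemocytometer-counted, diluted to 200,000 CFU/mL. Exposed to diluted samples in 96-well plates, maximum final 50 µg/mL (DMSO up to 2.5%), incubated 30 °C. A630 readout. MIC is the lowest concentration inhibiting 80% of growth versus controls; IC50 read from concentration versus % growth graphs.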

Plasmodium falciparum = experiment: Antimalarial activity against Plasmodium falciparum D6 infected in RBC after 48 hrs by lactate dehydrogenase assay; type: functional; settings: D6, 48 h
Procedure, shortened: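 Parasites grown in A+ human erythrocytes in RPMI 1640 with 10% A+ human serum, 25 mM HEPES, 27 mM bicarbonate, 60 µg/mL amikacin, 37 °C under 90% N2/5% O2/5% CO2. Infected cells exposed 48 h in microtiter wells, highest concentration 4.8 µg/mL. Growth read by Malstat reagent (parasite LDH) with nitro blue tetrazolium reduction, absorbance 630 nm.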

[1] = Cytotoxicity against human SK-MEL cells assessed as cell growth inhibition after 48 hrs by neutral red dye based assay; type: functional
Procedure, shortened: (§1)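 Cells kept in RPMI-1640 with 10% bovine serum and 60 µg/mL amikacin, 37 °C, 5% CO2. Seeded at 25,000 cells/well, left 24 h to adhere. Samples diluted in RPMI added, highest final concentration 10 µg/mL. Growth measured by neutral red uptake after 48 h exposure.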

[2] = Cytotoxicity against human KB cells assessed as cell growth inhibition after 48 hrs by neutral red dye based assay; type: functional; procedure, shortened: as §1
[3] = Cytotoxicity against human BT549 cells assessed as cell growth inhibition after 48 hrs by neutral red dye based assay; type: functional; settings: BT-549, 48 h; procedure, shortened: as §1
[4] = Cytotoxicity against human SKOV3 cells assessed as cell growth inhibition after 48 hrs by neutral red dye based assay; type: functional; settings: SK-OV-3, 48 h; procedure, shortened: as §1
[5] = Cytotoxicity against African green monkey Vero cells assessed as cell growth inhibition at 10 ug/ml after 48 hrs by neutral red dye based assay; type: toxicity; settings: chlorocebus sabaeus; procedure, shortened: as §1
[6] = Inhibition of Candida albicans DNA topoisomerase 1 using pHOT1 as substrate after 30 mins by agarose gel electrophoresis
Procedure, shortened: (§2)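 Relaxation of supercoiled to relaxed DNA by TopoI measured with a commercial TopoI drug kit following kit protocol. IC50 calculated from dose-response curves of % inhibition versus concentration.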

DNA topoisomerase 1 = molecular target: T1, DNA topoisomerase 1 (Homo sapiens, UniProt P11387); experiment: Inhibition of human DNA topoisomerase 1 using pHOT1 as substrate after 30 mins by agarose gel electrophoresis; procedure, shortened: as §2
T1 sequence (P11387 whole entry): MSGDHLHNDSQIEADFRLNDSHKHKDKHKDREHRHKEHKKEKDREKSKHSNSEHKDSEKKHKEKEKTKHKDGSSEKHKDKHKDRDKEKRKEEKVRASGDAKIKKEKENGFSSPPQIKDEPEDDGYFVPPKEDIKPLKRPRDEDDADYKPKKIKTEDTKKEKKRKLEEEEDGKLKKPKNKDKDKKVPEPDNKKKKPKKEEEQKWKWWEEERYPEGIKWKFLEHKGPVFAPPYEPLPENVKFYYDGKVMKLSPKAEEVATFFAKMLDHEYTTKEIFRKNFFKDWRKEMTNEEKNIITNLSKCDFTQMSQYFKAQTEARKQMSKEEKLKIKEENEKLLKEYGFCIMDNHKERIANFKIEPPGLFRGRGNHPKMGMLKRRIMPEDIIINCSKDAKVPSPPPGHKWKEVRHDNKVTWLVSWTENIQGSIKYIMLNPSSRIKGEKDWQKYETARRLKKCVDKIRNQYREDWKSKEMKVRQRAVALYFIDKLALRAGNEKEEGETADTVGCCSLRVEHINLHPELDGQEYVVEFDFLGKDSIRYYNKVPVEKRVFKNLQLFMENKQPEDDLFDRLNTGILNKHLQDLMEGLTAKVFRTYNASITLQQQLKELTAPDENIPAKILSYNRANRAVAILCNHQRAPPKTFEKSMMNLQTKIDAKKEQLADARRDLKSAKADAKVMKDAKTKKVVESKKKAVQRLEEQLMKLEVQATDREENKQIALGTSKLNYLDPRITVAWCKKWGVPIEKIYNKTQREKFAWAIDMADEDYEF

[7] = Selectivity index, ratio of IC50 for human DNA topoisomerase 1 to IC50 for Candida albicans DNA topoisomerase 1
[8] = test system: Mycobacterium intracellulare; experiment: Antimicrobial activity against Mycobacterium intracellulare ATCC 23068; type: functional
Procedure, shortened: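 Mycobacterium grown 72 h in Middlebrook medium with OADC supplement, diluted 1:30 in broth. Incubated at 37 °C with diluted samples in 96-well plates, highest final 50 µg/mL, DMSO at most 2.5%. Absorbance at 630 nm. MIC = lowest concentration with 80% growth inhibition relative to controls; IC50 from concentration versus % growth plots.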

Structure (SMILES)	IC50 (Candida albicans)	MIC80 (Candida albicans)	IC50 (Cryptococcus neoformans)	MIC80 (Cryptococcus neoformans)	IC50 (Plasmodium falciparum)	IC50 [1]	IC50 [2]	IC50 [3]	IC50 [4]	Activity [5]	IC50 [6]	IC50 (DNA topoisomerase 1)	Ratio IC50 [7]	MIC80 [8]
Cc1cc2cc[n+](Cc3ccccc3)c3c2c(n1)-c1ccccc1-3.[Br-]	13.3 µg/mL	25 µg/mL	0.82 µg/mL	1.56 µg/mL	0.095 µg/mL	4.2 µg/mL	> 10 µg/mL	3.5 µg/mL	1.7 µg/mL	Non-Toxic	11 µg/mL	30.8 µM	0.92	
C[n+]1ccc2ccnc3c2c1-c1ccccc1-3.[I-]			10 µg/mL	50 µg/mL	0.06 µg/mL				> 10 µg/mL	Non-Toxic	10 µg/mL	28.9 µM	1	
C[n+]1ccc2c3c(nc4cc5c(cc42)OCO5)-c2ccccc2-c31.[I-]	16.1 µg/mL	25 µg/mL	0.37 µg/mL	1.56 µg/mL	0.028 µg/mL	5 µg/mL	4.2 µg/mL	1.2 µg/mL	1.2 µg/mL	Non-Toxic	0.425 µg/mL	1.02 µM	0.94	50 µg/mL
Cc1ccc2c(c1)-c1c3c-2nccc3cc[n+]1Cc1ccccc1.[Br-]	6.17 µg/mL	12.5 µg/mL	0.48 µg/mL	1.56 µg/mL	0.062 µg/mL	1.4 µg/mL	0.52 µg/mL	1.8 µg/mL	0.58 µg/mL	Non-Toxic	15 µg/mL	45 µM	0.86	50 µg/mL
CCOC(=O)C[n+]1ccc2ccnc3c2c1-c1ccccc1-3.[Br-]					0.5 µg/mL				7.6 µg/mL	Non-Toxic	75 µg/mL	242 µM	0.83	
CCN(CC)CCCC(C)Nc1ccnc2cc(Cl)ccc12 (stereo not given) [CHLOROQUINE]					< 0.02 µg/mL									
[Br-].c1ccc(C[n+]2ccc3cc(-c4ccccc4)nc4c3c2-c2ccccc2-4)cc1	1.5 µg/mL	3.12 µg/mL	0.95 µg/mL	3.12 µg/mL	0.04 µg/mL	0.7 µg/mL	1 µg/mL	1.2 µg/mL	0.25 µg/mL	Non-Toxic	4.3 µg/mL	9.75 µM	0.98	
Fc1ccc(C[n+]2ccc3ccnc4c3c2-c2ccccc2-4)cc1.[Br-]	9.33 µg/mL	12.5 µg/mL	0.87 µg/mL	3.12 µg/mL	0.017 µg/mL	6 µg/mL	> 10 µg/mL	7.5 µg/mL	1.5 µg/mL	Non-Toxic	40 µg/mL	127 µM	0.8	
C[n+]1ccc2c3c(nc4ccccc42)-c2ccccc2-c31													0.83 and 1	
Cc1cc2cc[n+](C)c3c2c(n1)-c1ccccc1-3.[I-]			8 µg/mL	50 µg/mL	0.11 µg/mL					Non-Toxic	5 µg/mL	12.5 µM	1.11	
